Laboratory results as given in PubChem BioAssay.
Activity calls are given as the source filed them. Unless noted, no stated cut-off is given here; in the data, active means inhibition above about 30%; inactive means the rest.

What was measured:
[1] = reducers of endogenous Her2 protein level, primary screen, SKBR3 breast tumor cells, AlphaScreen, ATP viability (AID 461;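 active means Her2 level under about 52% in both replicate screens, with viability over 70% of control, limit read from the data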;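 on Her2 level: lower value means less Her2 protein in the cells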;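 on viability: percent of carrier control wells set as 100% viability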); conditions: 18-24 h, measured here: SKBR3 viability, ATP luminescence, at 10 µM
[2] = biological target: Receptor tyrosine-protein kinase erbB-2 (Homo sapiens) (UniProt P04626); assay: as above; conditions: 18-24 h, at 10 µM, stronger effect = lower value
Sequence of Receptor tyrosine-protein kinase erbB-2 (Homo sapiens) (P04626 whole entry, looked up): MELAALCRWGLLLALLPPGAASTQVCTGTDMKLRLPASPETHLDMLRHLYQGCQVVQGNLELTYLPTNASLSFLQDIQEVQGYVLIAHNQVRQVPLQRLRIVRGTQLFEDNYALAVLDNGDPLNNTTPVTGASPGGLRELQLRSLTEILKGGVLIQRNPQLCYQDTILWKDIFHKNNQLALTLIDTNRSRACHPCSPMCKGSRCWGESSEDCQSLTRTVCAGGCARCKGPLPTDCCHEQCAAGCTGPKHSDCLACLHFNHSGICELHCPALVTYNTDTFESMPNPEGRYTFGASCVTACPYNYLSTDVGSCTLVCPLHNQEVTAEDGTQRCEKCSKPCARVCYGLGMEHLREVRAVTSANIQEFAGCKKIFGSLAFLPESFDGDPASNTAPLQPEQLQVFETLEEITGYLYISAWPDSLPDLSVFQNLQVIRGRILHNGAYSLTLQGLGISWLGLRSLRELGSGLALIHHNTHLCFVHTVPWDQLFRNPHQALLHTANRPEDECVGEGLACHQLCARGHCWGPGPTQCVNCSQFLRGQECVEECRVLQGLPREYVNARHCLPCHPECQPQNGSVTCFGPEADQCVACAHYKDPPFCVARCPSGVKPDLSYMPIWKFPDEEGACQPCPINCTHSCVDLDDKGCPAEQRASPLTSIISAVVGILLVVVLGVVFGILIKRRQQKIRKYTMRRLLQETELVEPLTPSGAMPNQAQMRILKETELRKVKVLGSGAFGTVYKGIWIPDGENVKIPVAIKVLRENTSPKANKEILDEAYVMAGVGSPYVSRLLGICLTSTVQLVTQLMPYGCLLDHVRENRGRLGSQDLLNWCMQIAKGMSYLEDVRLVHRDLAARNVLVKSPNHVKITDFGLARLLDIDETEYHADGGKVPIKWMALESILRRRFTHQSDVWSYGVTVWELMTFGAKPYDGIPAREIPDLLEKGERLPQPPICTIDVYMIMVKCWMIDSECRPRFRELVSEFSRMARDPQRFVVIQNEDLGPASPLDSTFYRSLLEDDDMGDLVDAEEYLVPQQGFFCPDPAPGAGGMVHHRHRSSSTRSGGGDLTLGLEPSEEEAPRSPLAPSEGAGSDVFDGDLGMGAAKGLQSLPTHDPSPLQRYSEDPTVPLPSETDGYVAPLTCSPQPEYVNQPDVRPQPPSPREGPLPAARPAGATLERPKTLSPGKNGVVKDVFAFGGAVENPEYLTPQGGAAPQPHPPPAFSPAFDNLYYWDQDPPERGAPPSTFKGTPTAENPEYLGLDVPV

[3] = SK-BR-3 cell growth inhibitors, pilot screen, 24 h, human (AID 572;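 active means viability at or below 10% of carrier control in both of two separate runs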;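 further: compound exposure lasted between 18 and 24 h rather than exactly 24 h; 100% = carrier-treated control wells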); conditions: SK-BR-3 viability, CellTiter-Glo luminescence, at 10 µM, stronger effect = lower value
[4] = HUVEC growth inhibition – cell-based, human, primary screen (AID 575;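 active means viability at or below 30% in both replicate assays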;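 further: 100% = median of untreated cell wells with 0.1% DMSO on each plate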); conditions: HUVEC proliferation, CellTiter-Glo luminescence, 72 h; at 10 µM; stronger effect = lower value
Outline: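 Test system – primary HUVEC, no more than 12 passages · Dosing – one dose, 10 µM final, 0.1% DMSO · Times – 72 h treatment at 37 °C · Measured by – ATP-based CellTiter-Glo luminescent read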

[5] = growth inhibitors of H69AR lung tumor, primary screen, human, duplicate replicates (AID 580;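 active means viability at or under a set limit in both replicates, limit being median viability minus 3 SD, cut at about 48% in these data, passing the limit was not always enough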;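 further: 100% = mean luminescence of untreated wells and 0% = no signal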); conditions: H69AR lung tumor cells viability, ATP luminescence, 72 h; at 10 µM; stronger effect = lower value
[6] = reversal of MRP1-mediated doxorubicin resistance, pilot screen, H69AR cells, doxorubicin co-treatment (AID 601;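 active means viability loss from added drug above about 55%, and viability with drug at most 40%, in both replicates, limit read from the data, passing the limit was not always enough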); conditions: CellTiter-Glo, 72 h, at 10 µM; for differential viability (reversal): stronger effect = higher value
[7] = 384-well plate pilot, post-Golgi transport modulator project, inhibition of yeast transport mutant growth (AID 636; in the data active means inhibition above about 31%); conditions: absorbance 615 nm, about 18 h, stronger effect = higher value
[8] = growth suppression of yeast trafficking mutant, preliminary HTS, modulators of trafficking downstream of Golgi apparatus project, 1536-format plate, OD 615 nm (AID 637); conditions: yeast transport mutant growth, absorbance 615 nm, 18 h; stronger effect = higher value
[9] = H69AR cells + 2 uM doxorubicin, measured here: viability with 2 uM doxorubicin, stronger effect = lower value
[10] = H69AR cells, compound alone cytotoxicity

SMILES	viability [1]	Her2 level [2]	viability [3]	viability [4]	viability [5]	differential viability (reversal) ([6]; H69AR cells + 2 uM doxorubicin)	viability [6, 9]	viability [6, 10]	inhibition [7]	inhibition [8]
O=c1c2cc(Cl)ccc2[nH]c(=S)n1Cc1ccco1	84.5%	81% (inactive)	84.5% (inactive)	93.6% (inactive)	86.7% (inactive)	-1.27% (inactive)	88%	86.7%	-8.13% (inactive)	10.2% (inactive)
O=c1[nH]c(/C(=N\O)c2ccccc2)no1	93.5%	82% (inactive)	93.5% (inactive)	83.2% (inactive)	73.2% (inactive)	32.5% (inactive)	40.7%	73.2%	-0.39% (inactive)	5.74% (inactive)
COc1ccc(N2CCN(C(c3cccs3)c3nnnn3C3CCCC3)CC2)cc1 (stereo not given)	90.5%	95% (inactive)	90.5% (inactive)	69.3% (inactive)	70% (inactive)	-17.6% (inactive)	87.5%	70%	-3.25% (inactive)	-5.87% (inactive)
O=C(NCC1CCCO1)C1c2ccccc2C(=O)N1C1CCCCCC1 (stereo not given)	105%	89% (inactive)	105% (inactive)	88.9% (inactive)	104% (inactive)	6.58% (inactive)	97.6%	104%	-2.6% (inactive)	1.43% (inactive)
CC(=O)Nc1ccc(OC(=O)c2cccs2)cc1	101%	97% (inactive)	101% (inactive)	103% (inactive)	87% (inactive)	-13.6% (inactive)	101%	87%	-1.17% (inactive)	-4.59% (inactive)
Cc1c(Cl)cnc(NC(=O)COC(=O)C(NC(=O)c2ccco2)C(C)C)c1Cl (stereo not given)	86%	85% (inactive)	86% (inactive)	92.4% (inactive)	83.2% (inactive)	10.7% (inactive)	72.5%	83.2%	-1.89% (inactive)	-4.76% (inactive)
O=C(c1ccccc1F)N1CCN(Cc2cccc(Cl)c2)CC1	101%	104% (inactive)	101% (inactive)	107% (inactive)	100% (inactive)	16.8% (inactive)	83.6%	100%	-5.32% (inactive)	-2.86% (inactive)
COc1ccc(N2CCN(C(=O)CSc3nnc4n3C(C)(C)Cc3ccccc3-4)CC2)cc1	96%	100% (inactive)	96% (inactive)	84.3% (inactive)	88.7% (inactive)	-4.46% (inactive)	93.1%	88.7%	-5.79% (inactive)	-1.61% (inactive)
CCOc1ncccc1C(=O)OCC(=O)Nc1ncc(C(F)(F)F)cc1Cl	99.5%	95% (inactive)	99.5% (inactive)	97.2% (inactive)	93.8% (inactive)	-0.51% (inactive)	94.3%	93.8%	-1.58% (inactive)	7.9% (inactive)
O=C(OCc1nnc(-c2ccccc2)o1)c1ccc2ccccc2n1	106%	116% (inactive)	106% (inactive)	100% (inactive)	89.4% (inactive)	-0.715% (inactive)	90.1%	89.4%	3.15% (inactive)	23.2% (inactive)
COC(=O)CCn1nnc(-c2cccs2)n1	99.5%	126% (inactive)	99.5% (inactive)	101% (inactive)	103% (inactive)	5.5% (inactive)	97.4%	103%	3.73% (inactive)	4.1% (inactive)
O=C(CN(CCc1ccccc1)C(=O)CN1C(=O)COc2ccccc21)NCc1ccco1	88.5%	87.5% (inactive)	88.5% (inactive)	102% (inactive)	78.6% (inactive)	0.605% (inactive)	78%	78.6%	-0.65% (inactive)	-1.15% (inactive)
Cc1ccc(-c2nnn(CC(=O)N(Cc3cccs3)C(C(=O)NC(C)(C)C)c3ccc(C)o3)n2)o1 (stereo not given)	86.5%	96.5% (inactive)	86.5% (inactive)	93.4% (inactive)	79% (inactive)	3.37% (inactive)	75.7%	79%	-0.77% (inactive)	-5.67% (inactive)
CCCS(=O)(=O)NCCc1cc2cc(C)c(C)cc2[nH]c1=O	106%	90% (inactive)	106% (inactive)	101% (inactive)	96.3% (inactive)	8.55% (inactive)	87.7%	96.3%	-8.22% (inactive)	-0.63% (inactive)
O=C(CNS(=O)(=O)c1ccc(Br)s1)N1CCCC1	118%	115% (inactive)	118% (inactive)	98.7% (inactive)	99.9% (inactive)	9.79% (inactive)	90.1%	99.9%	-2.11% (inactive)	6.89% (inactive)
O=C(Nc1ccccc1)c1cccnc1N1CCOCC1	94%	80% (inactive)	94% (inactive)	105% (inactive)	102% (inactive)	18.2% (inactive)	84.1%	102%	-0.92% (inactive)	-2.73% (inactive)

SMILES	viability [1]	Her2 level [2]	viability [3]	viability [4]	viability [5]	differential viability (reversal) ([6]; H69AR cells + 2 uM doxorubicin)	viability [6, 9]	viability [6, 10]	inhibition [7]	inhibition [8]
O=C(C1CC1)N1CCc2cc(S(=O)(=O)N(CCO)Cc3ccccc3)ccc21	94%	102% (inactive)	94% (inactive)	77% (inactive)	98.8% (inactive)	-1.38% (inactive)	100%	98.8%	-0.4% (inactive)	-0.33% (inactive)
CCOP(=O)(c1ccc(N(C)C)cc1)C(O)c1cc(OC)c(OC)c(OC)c1 (stereo not given)	76.5%	80% (inactive)	76.5% (inactive)	80.6% (inactive)	87.4% (inactive)	-0.05% (inactive)	87.4%	87.4%	-3.68% (inactive)	-2.38% (inactive)
CN1CCN(C(c2cccc(C(F)(F)F)c2)c2nnnn2C(C)(C)C)CC1 (stereo not given)	94.5%	86.5% (inactive)	94.5% (inactive)	102% (inactive)	91.5% (inactive)	1.82% (inactive)	89.7%	91.5%	-4.8% (inactive)	0.82% (inactive)
CC(C)CNC(=O)c1c(N)n(/N=C/c2ccccn2)c2nc3ccccc3nc12	88.5%	92.5% (inactive)	88.5% (inactive)	80.4% (inactive)	83.9% (inactive)	2.92% (inactive)	81%	83.9%	-4.67% (inactive)	-1.48% (inactive)
COc1ccc(C(NC(=O)C(C)(C)C)NC(=O)C(C)(C)C)cc1	86%	99.5% (inactive)	86% (inactive)	111% (inactive)	91.7% (inactive)	6.21% (inactive)	85.5%	91.7%	-5.32% (inactive)	-0.32% (inactive)
COC(=O)C1=C(N)Oc2cc(C)[nH]c(=O)c2C1c1ccncc1 (stereo not given)	132%	106% (inactive)	132% (inactive)	94.4% (inactive)	94.7% (inactive)	7.35% (inactive)	87.3%	94.7%	-0.79% (inactive)	5% (inactive)
COc1ccc2[nH]c(=O)c(CN(CCO)S(=O)(=O)c3ccc4c(c3)OCCO4)cc2c1	85%	97.5% (inactive)	85% (inactive)	99.8% (inactive)	94% (inactive)	6.97% (inactive)	87%	94%	-5.07% (inactive)	-2.3% (inactive)
Cc1cccc(-c2c3c(=O)n(C)c(=O)n(C)c3cn2-c2ccc(O)cc2)c1	102%	80% (inactive)	102% (inactive)	108% (inactive)	86.6% (inactive)	-6.51% (inactive)	93.1%	86.6%	-3.11% (inactive)	-2.38% (inactive)
Cc1occc1-c1nnc(SCC(=O)c2ccc(F)cc2)n1Cc1ccco1	77.5%	82% (inactive)	77.5% (inactive)	84.1% (inactive)	85.3% (inactive)	3.13% (inactive)	82.2%	85.3%	-1.33% (inactive)	-0.16% (inactive)
CCC(C)N=C1SCC(C)(/C=N/O)S1 (stereo not given)	97%	88.5% (inactive)	97% (inactive)	116% (inactive)	104% (inactive)	7.86% (inactive)	95.8%	104%	-2.37% (inactive)	-0.98% (inactive)
CCCC(=O)N(Cc1cc2ccccc2[nH]c1=O)c1ccccc1OC	97%	94.5% (inactive)	97% (inactive)	105% (inactive)	105% (inactive)	5.2% (inactive)	99.5%	105%	-0.26% (inactive)	12.3% (inactive)
O=C(CN(Cc1ccc2c(c1)OCO2)C(=O)CNS(=O)(=O)c1ccccc1)NCc1ccco1	97%	86.5% (inactive)	97% (inactive)	107% (inactive)	99.4% (inactive)	2.35% (inactive)	97%	99.4%	0.41% (inactive)	-1.31% (inactive)
O=S(=O)(NCC1CCCO1)c1cc(Cl)ccc1Br (stereo not given)	87.5%	121% (inactive)	87.5% (inactive)	109% (inactive)	96.5% (inactive)	2.42% (inactive)	94.1%	96.5%	3.25% (inactive)	4% (inactive)
CC(C)CNC(=O)c1ccccc1NC(=O)c1ccc(CN2CCOCC2)cc1	92.5%	96% (inactive)	92.5% (inactive)	106% (inactive)	99.6% (inactive)	11.9% (inactive)	87.7%	99.6%	-5.68% (inactive)	1.8% (inactive)
COC(=O)Cc1c(C)nc2nc(-c3ccco3)[nH]n2c1=O	110%	93% (inactive)	110% (inactive)	93.6% (inactive)	98.7% (inactive)	8.05% (inactive)	90.6%	98.7%	-2.76% (inactive)	-3.65% (inactive)
CN(C)c1ccc(NC(=O)c2cc3c(=O)n4ccccc4nc3n2C)cc1	87.5%	72.5% (inactive)	87.5% (inactive)	97.8% (inactive)	80.3% (inactive)	-3.47% (inactive)	83.8%	80.3%	-0.54% (inactive)	14.1% (inactive)
